Bioassay records from PubChem.
Sampled rows, rich in hits. Any-hit rate of the full collection: about 1.8%.
PABP polyA inh: PABP poly(A) RNA binding inhibitors, primary screen, biochemical, fluorescence polarization, uHTS | Polyadenylate-binding protein 1 (Homo sapiens), P11940 | calls only at 35 µM | actives 1% (n = 290,000);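 note: calls also rest on retests at 20 µM and on dose response follow-up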
Target sequence (P11940 whole entry, looked up): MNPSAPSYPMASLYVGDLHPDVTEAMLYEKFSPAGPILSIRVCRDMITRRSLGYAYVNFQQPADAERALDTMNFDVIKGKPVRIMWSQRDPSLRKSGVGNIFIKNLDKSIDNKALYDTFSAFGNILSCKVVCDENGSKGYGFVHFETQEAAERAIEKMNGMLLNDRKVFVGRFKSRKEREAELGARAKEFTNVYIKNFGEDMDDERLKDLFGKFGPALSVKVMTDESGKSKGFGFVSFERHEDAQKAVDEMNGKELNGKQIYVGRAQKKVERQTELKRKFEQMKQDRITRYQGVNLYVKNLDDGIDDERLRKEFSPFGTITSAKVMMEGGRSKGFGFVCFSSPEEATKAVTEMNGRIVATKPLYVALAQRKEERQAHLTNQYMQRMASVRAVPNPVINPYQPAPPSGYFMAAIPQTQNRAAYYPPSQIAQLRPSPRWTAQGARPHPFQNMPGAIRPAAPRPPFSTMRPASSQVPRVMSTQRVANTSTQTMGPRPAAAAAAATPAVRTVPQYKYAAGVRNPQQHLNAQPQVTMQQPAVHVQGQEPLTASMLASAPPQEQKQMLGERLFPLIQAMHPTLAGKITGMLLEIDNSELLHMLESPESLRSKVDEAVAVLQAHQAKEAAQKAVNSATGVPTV
SKN-1 inh: suppressors of acrylamide-induced Pgst-4::GFP reporter in worms, primary screen, SKN-1 inhibitor project, whole organism, uHTS, GFP/RFP fluorescence ratio, strain VP596 | C. elegans VP596 Pgst-4::GFP/RFP ratio, 24 h | actives 0.49% (n = 360,000) | inhibition, % at 21.8 µM;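 active = interference check ratio from 0.5 to 1.5 plus GFP to RFP signal ratio inhibition reaching or exceeding a fixed threshold, cut at about 30% in these data, passing the limit was not always enough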
eIF4H inh: human eIF4H binding inhibitors, primary screen, translation initiation inhibitor project, biochemical, uHTS, fluorescence polarization. eIF4H fluorescence polarization binding assay. inhibition, % at 35 µM. actives 0.94% (n = 290,000). AID 2012, 2009;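 note: calls also rest on retests at 20 µM and on dose response follow-up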
MT1-MMP act inh: blockers of MT1-MMP proenzyme processing, primary screen, HT1080 RFP-PRO-GFP cells, GFP/RFP fluorescence. Matrix metalloproteinase-14 (Homo sapiens), P50281. GFP/RFP ratio fluorescence, overnight; percent of plate control window, DMSO zero. GFP/RFP ratio change, % at 20 µM. actives 0.061% (n = 360,000);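 active = GFP/RFP ratio change of at least 30% with cell ATP level not reduced by more than half and red fluorescence within 50% of control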
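Test system: HT1080 cells expressing an RFP-PRO-GFP fluorescent reporter construct / Compound dosing: single-point 20 µM compound, 1% DMSO / Schedule: cells overnight before dosing, compound overnight, 37 °C, 5% CO2 / Evaluation: GFP/RFP fluorescence ratio / Control set: DMSO and RFP-L50D-GFP cell wells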
PABP1 MLLE inh: inhibitors of PABP1 MLLE–PAM2 peptide binding, primary screen, biochemical, fluorescence polarization, FITC-PAM2, GST-MLLE | inhibition, % at 20 µM | actives 0.36% (n = 360,000) | Polyadenylate-binding protein 1 (Homo sapiens), P11940 | AID 588489, 2011; in the data active = inhibition above about 35%, passing the limit was not always enough
Each line names hits and unclear results; the compound was inactive in the other large screens. Unless noted, the rule behind the calls is not given here.

CSc1ncccc1C(=O)N1CCC1(C)C(=O)NC(C)C (stereo unspecified)	none (no result: PABP polyA inh, eIF4H inh)
Cc1nc2cc(C(=O)O)ccc2s1	PABP1 MLLE inh 39
Cc1cccc(N=[N+]([O-])c2cccc(C)n2)n1	none (no result: PABP polyA inh, eIF4H inh)
NS(=O)(=O)c1cccc(NC(=O)CSc2ccccn2)c1	PABP polyA inh active
CN1C(=O)N(C)C2(c3ccccc3)NC(=O)NC12c1ccccc1 (stereo unspecified)	none
O=C(CSc1nc2ccccc2o1)c1cc2ccccc2oc1=O	PABP1 MLLE inh 38.5
COc1ccc(Cl)cc1-c1nc(SCC(=O)N(C)C2CCS(=O)(=O)C2)n[nH]1 (stereo unspecified)	none (no result: PABP polyA inh, eIF4H inh)
COc1ccc(C(=O)N2CCC2(C)C(=O)NC(C)C)c(OC)c1 (stereo unspecified)	none (no result: PABP polyA inh, eIF4H inh)
CC(=O)Nc1c(-c2ccccc2)nc2ccc(Cl)cn12	none (no result: PABP polyA inh, eIF4H inh)
COc1ccc(CCC(=O)Nc2nc(C)c(C(=O)N(C)C)s2)cc1	none
O=C(COc1ccccc1)Nc1nc(-c2ccncc2)cs1	PABP1 MLLE inh 35.0
COc1ccc2cc(CN(C)C(=O)CN3C(=O)NC4(CCCC4)C3=O)ccc2c1	none (no result: PABP polyA inh, eIF4H inh)
CCCCC1=CC2=C(c3ccco3)C(=O)C(C)(OC(=O)c3ccc(OC)cc3)C(=O)C2=CN1Cc1ccccc1 (stereo unspecified)	PABP polyA inh active
CN(C)c1ccc(S(=O)(=O)NCC(=O)N2CCN(c3ccccc3)CC2)cc1[N+](=O)[O-]	none (no result: PABP polyA inh, eIF4H inh)
CCCn1c(C)cc(C(=O)CN2C(=O)c3cccc(N)c3C2=O)c1C	PABP polyA inh active, eIF4H inh 85
O=C(Nc1cccc(S(=O)(=O)NC2=NCCC2)c1)c1cnc(Cl)c(Cl)c1	none (no result: PABP polyA inh, eIF4H inh)
CC(OC(=O)c1ccc(Cl)nc1)C(=O)NCc1ccc2c(c1)OCO2 (stereo unspecified)	none (no result: PABP polyA inh, eIF4H inh)
O=C(Nc1ccccc1)c1ccc(F)cc1F	none (no result: PABP polyA inh, eIF4H inh)
CCNC(=O)C1(C)CCN1C(=O)CCc1cccc(Cl)c1 (stereo unspecified)	none (no result: PABP polyA inh, eIF4H inh)
COC(=O)c1ccc(=O)n(Cc2ccco2)c1	SKN-1 inh 37.5
Nc1cc(C(=O)O)ccc1Nc1ccc(F)c(F)c1	PABP polyA inh active, eIF4H inh 65
COc1ccc(C(CNC(=O)c2nn(-c3ccccc3)c(=O)c3ccccc23)N2CCOCC2)cc1 (stereo unspecified)	none (no result: PABP polyA inh, eIF4H inh)
COC(=O)[C@@]1(C)[C@H]2C(=O)N(Cc3ccccc3)C(=O)[C@H]2[C@H]2CN=C(SCC(=O)c3ccccc3)N21	PABP1 MLLE inh 43 (no result: PABP polyA inh, eIF4H inh)
O=C(CSc1nc(O)cc(=O)n1-c1ccccc1)Nc1ccc2c3c(cccc13)CC2	PABP polyA inh active, eIF4H inh 71
CCCc1nc2c(C)cc(Br)cn2c1Cc1ccsc1	PABP1 MLLE inh 42.7 (no result: PABP polyA inh, eIF4H inh)
Clc1cccc(Cc2c(C3CCCCC3)nc3ccc(Br)cn23)c1	none (no result: PABP polyA inh, eIF4H inh)
CCOC(=O)C1(C)/C(=N/Nc2cccc(Cl)c2)C(=O)C(=O)N1c1ccccc1 (stereo unspecified)	none
O=c1[nH]ncc(N/N=C\c2cccs2)c1Cl	PABP polyA inh active, eIF4H inh active
O=C(c1cc(-c2cccs2)nn1-c1ccccc1)N1CCN(S(=O)(=O)c2ccccc2)CC1	none (no result: PABP polyA inh, eIF4H inh)
CCOc1cc(C2C3=C(CC(C)(C)CC3=O)N(C)C3=C2C(=O)CC(C)(C)C3)ccc1O	none
COc1ccc(N(CC(=O)NC2CC3CCC2C3)S(=O)(=O)c2ccc(C)cc2)cc1OC (stereo unspecified)	none
Cc1ccc(-c2cc(C(=O)N/N=C/c3ccco3)n[nH]2)s1	PABP polyA inh active, eIF4H inh 93.7
NC(=S)N=Nc1c(O)[nH]c2c(Cl)cc(Cl)cc12	PABP1 MLLE inh 45 (no result: PABP polyA inh, eIF4H inh)
Fc1ccc(Oc2nnnn2-c2ccccc2)cc1	none
O=C(CSC1=Nc2ccccc2C2=NC(CC(=O)NC3CCCCC3)C(=O)N12)NCc1ccco1 (stereo unspecified)	PABP polyA inh inconclusive, eIF4H inh inconclusive, PABP1 MLLE inh 48.6
Oc1ccccc1C1Nc2cccc3cccc(c23)N1	PABP polyA inh active, eIF4H inh 94.7
CC(=O)Nc1ccc2c(COC(=O)CC3Sc4ccccc4NC3=O)cc(=O)oc2c1 (stereo unspecified)	PABP polyA inh active, eIF4H inh inconclusive
O=C(O)CC/C(=C\c1cccc(NC(=O)c2ccccc2Cl)c1)c1nc2ccccc2s1	PABP polyA inh active, eIF4H inh 57.9 (no result: MT1-MMP act inh)
Cc1ccc(S(=O)(=O)NNC(=O)c2ccc(F)cc2)cc1	none
Cc1ccc(NC(=O)CN2C(=O)NC3(CCc4ccccc43)C2=O)cc1S(=O)(=O)N1CCCCC1 (stereo unspecified)	none (no result: PABP polyA inh, eIF4H inh)
CC(=O)NC(c1ccc(F)c(F)c1)c1nc(-c2cnn(C)c2)cs1 (stereo unspecified)	none (no result: PABP polyA inh, eIF4H inh)
CC1CCN(CC(=O)Nc2sc3c(c2C#N)CCC3)CC1	eIF4H inh 50
CCOC(=O)CC1C(=O)NCCN1c1nc2ccc(C)cn2c(=O)c1/C=C1\SC(=S)N(CC(C)C)C1=O (stereo unspecified)	PABP polyA inh inconclusive, SKN-1 inh 42.4, eIF4H inh inconclusive
CCOC(=O)c1ccc2c(c1)[n+](CC)c(C)n2-c1ccccc1	PABP polyA inh active
Cn1nccc1-c1ccc(C(=O)Nc2cccc(NS(C)(=O)=O)c2)c2occc12	SKN-1 inh 37 (no result: PABP polyA inh, eIF4H inh)
COC(=O)[C@@]12C[C@@H](CC(=O)NCc3ccc(OC)c(OC)c3)C(=O)N(Cc3cccc4ccccc34)C1=CCC(C)(C)C2	none (no result: PABP polyA inh, eIF4H inh, PABP1 MLLE inh)
C=CCN(CC=C)C(=S)Nc1ccc2nsnc2c1	PABP1 MLLE inh 52
O=[N+]([O-])c1cccc(NC(=S)N2CCc3ccccc32)c1	none
C[C@@H](NC(=O)[C@@H]1CCCN1C(=O)[C@@H]1CCCN1C(=O)c1ccccc1)c1ccccc1	none (no result: PABP polyA inh, eIF4H inh, PABP1 MLLE inh)
O=C(O)c1ccc(-c2ccc(/C=C3\NC(=O)N(Cc4ccc(Cl)cc4)C3=O)o2)cc1Cl	PABP polyA inh active
CCOC(=O)c1cc2cc3ccccc3cc2[nH]1	SKN-1 inh 39.7
NC(=O)c1c(NC(=O)COC(=O)c2ccc(O)c(Cl)c2)sc2c1CCCC2	none (no result: PABP polyA inh, eIF4H inh)
Cc1ccc2cc(C#N)c(N3CCCN(C(=O)C4CCCO4)CC3)nc2c1C (stereo unspecified)	PABP polyA inh active, eIF4H inh 94
CC(C)NS(=O)(=O)c1ccc(NC(=S)NC(=O)c2cccc([N+](=O)[O-])c2)cc1	PABP1 MLLE inh 48
O=C1NN(c2ccc(Cl)cc2)C(=O)/C1=C\c1ccc(-c2cccc(C(=O)O)c2)o1	none
O=C(CSc1nnc(Cc2cc(=O)[nH]c(=O)[nH]2)n1-c1ccc(Cl)cc1)NC1CCCC1	PABP polyA inh active, eIF4H inh 62
